# Measurements reported in PMC5094435 (Saudi Pharmaceutical Journal : SPJ, 2015).
# How the values were obtained:
# [1] = system: Staphylococcus aureus (MTCC 96); experiment: Antibacterial activity; type: cell-based; conditions: MTCC96, read-out: MIC, S. aureus
# Outline: (§1)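 Screened by a standard method against S. aureus MTCC 96, B. subtilis MTCC 121, E. coli MTCC 1652 and P. aeruginosa MTCC 741. Ciprofloxacin was the reference antibiotic. Only compounds active at 100 μg/mL went on to MIC determination.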
# [2] = system: Escherichia coli (MTCC 1652); experiment: Antibacterial activity; type: cell-based; conditions: for MIC, E. coli: E. coli (MTCC 1652); for MIC: Escherichia coli, MTCC1652, read-out: MIC, E. coli
# Outline: as §1
# [3] = system: Pseudomonas aeruginosa (MTCC 741); experiment: Antibacterial activity; type: cell-based; conditions: for MIC, P. aeruginosa: P. aeruginosa (MTCC 741); for MIC: Pseudomonas aeruginosa, MTCC741, read-out: MIC, P. aeruginosa
# Outline: as §1
# [4] = system: Bacillus subtilis (MTCC 121); experiment: Antibacterial activity; type: cell-based; conditions: MTCC121, read-out: MIC, B. subtilis
# Outline: as §1
# Aspergillus niger = experiment: Antifungal activity; type: cell-based; conditions: read-out: MIC, A. niger
# Outline: (§2)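 Run by the poison food technique against Aspergillus niger and Aspergillus flavus. Fluconazole was the reference drug.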
# Aspergillus flavus = experiment: Antifungal activity; type: cell-based; conditions: read-out: MIC, A. flavus
# Outline: as §2
# [5] = system: carrageenan induced edema; experiment: Anti-inflammatory activity, carrageenan induced rat paw edema; type: in vivo, Wistar rats; conditions: inhibition of edema, rats
# Outline: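 Used the Winter et al. paw oedema method in Wistar rats of either sex (160–200 g), housed six per cage and acclimatised 48 h. Percent inhibition of oedema was calculated at 1, 2, 3 and 4 h. Diclofenac served as the standard drug.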
MIC [1],"MIC, E. coli [2]",MIC [2],"MIC, P. aeruginosa [3]",MIC [3],MIC [4],MIC (Aspergillus niger),MIC (Aspergillus flavus),Structure (SMILES),% Inhibition ± SEM After 1 h [5],% Inhibition ± SEM After 2 h [5],% Inhibition ± SEM After 3 h [5],% Inhibition ± SEM After 4 h [5]
50 µg/mL,did not show any inhibition,> 100 µg/mL,did not show any inhibition,> 100 µg/mL,50 µg/mL,50 µg/mL,> 100 µg/mL,"O=C1OC(c2ccc3ccccc3c2)=CC1=Cc1cc2ccccc2nc1Cl [Compound 5a, 3-[(2-Chloroquinolin-3-yl)methylene]-5-(naphthalene-2-yl)furan-2(3H)-one]",67 ± 0.14^∗∗ %,62 ± 0.11^∗∗ %,46 ± 0.26%,57 ± 0.27^∗∗ %
25 µg/mL,did not show any inhibition,> 100 µg/mL,did not show any inhibition,> 100 µg/mL,50 µg/mL,50 µg/mL,> 100 µg/mL,"Cc1ccc2nc(Cl)c(C=C3C=C(c4ccc5ccccc5c4)OC3=O)cc2c1 [Compound 5c, 3-[(2-Chloro-6-methylquinolin-3-yl)methylene]-5-(naphthalene-2-yl)furan-2(3H)-one]",69 ± 0.12^∗∗ %,66 ± 0.25^∗∗ %,47 ± 0.17%,59 ± 0.12^∗∗ %
25 µg/mL,–,> 100 µg/mL,–,> 100 µg/mL,50 µg/mL,25 µg/mL,50 µg/mL,"O=C1OC(c2ccc(-c3ccccc3)cc2)=CC1=Cc1cc2ccccc2nc1Cl [Compound 5e, 3-[(2-Chloroquinolin-3-yl)methylene]-5-(biphenyl-4-yl)furan-2(3H)-one]",63 ± 0.09^∗ %,60 ± 0.22^∗∗ %,53 ± 0.18%,59 ± 0.12^∗∗ %
12.5 µg/mL,–,50 µg/mL,–,> 100 µg/mL,25 µg/mL,25 µg/mL,25 µg/mL,"O=C1OC(c2ccc(-c3ccccc3)cc2)=CC1=Cc1cc2cc(Cl)ccc2nc1Cl [Compound 5f, 3-[(2,6-Dichloroquinolin-3-yl)methylene]-5-(biphenyl-4-yl)furan-2(3H)-one]",63 ± 0.13^∗∗ %,58 ± 0.21^∗∗ %,53 ± 0.17%,58 ± 0.12^∗∗ %
25 µg/mL,did not show any inhibition,> 100 µg/mL,did not show any inhibition,> 100 µg/mL,50 µg/mL,50 µg/mL,50 µg/mL,"Cc1ccc2nc(Cl)c(C=C3C=C(c4ccc(-c5ccccc5)cc4)OC3=O)cc2c1 [Compound 5g, 3-[(2-Chloro-6-methylquinolin-3-yl)methylene]-5-(biphenyl-4-yl)furan-2(3H)-one]",67 ± 0.12^∗∗ %,62 ± 0.11^∗∗ %,46 ± 0.33%,56 ± 0.06^∗∗ %
25 µg/mL,–,> 100 µg/mL,–,50 µg/mL,25 µg/mL,25 µg/mL,25 µg/mL,"O=C1NC(c2ccc3ccccc3c2)=CC1=Cc1cc2ccccc2nc1Cl [Compound 6a, 3-[(2-Chloroquinolin-3-yl)methylene]-5-(naphthalene-2-yl)-1H-pyrrol-2(3H)-one]",64 ± 0.06^∗ %,53 ± 0.18^∗∗ %,49 ± 0.10%,36 ± 0.32%
12.5 µg/mL,–,> 100 µg/mL,–,50 µg/mL,12.5 µg/mL,25 µg/mL,12.5 µg/mL,"Cc1ccc2nc(Cl)c(C=C3C=C(c4ccc5ccccc5c4)NC3=O)cc2c1 [Compound 6c, 3-[(2-Chloro-6-methylquinolin-3-yl)methylene]-5-(naphthalene-2-yl)-1H-pyrrol-2(3H)-one]",32 ± 0.02%,55 ± 0.22^∗∗ %,47 ± 0.24%,42 ± 0.20%
6.25 µg/mL,–,12.5 µg/mL,–,12.5 µg/mL,6.25 µg/mL,6.25 µg/mL,12.5 µg/mL,"O=C1NC(c2ccc3ccccc3c2)=CC1=Cc1cc2cc([N+](=O)[O-])ccc2nc1Cl [Compound 6d, 3-[(2-Chloro-6-nitroquinolin-3-yl)methylene]-5-(naphthalene-2-yl)-1H-pyrrol-2(3H)-one]",58 ± 0.25^∗ %,60 ± 0.22^∗∗ %,29 ± 0.16%,48 ± 0.15^∗ %
12.5 µg/mL,–,> 100 µg/mL,–,50 µg/mL,50 µg/mL,50 µg/mL,25 µg/mL,"O=C1NC(c2ccc(-c3ccccc3)cc2)=CC1=Cc1cc2ccccc2nc1Cl [Compound 6e, 3-[(2-Chloroquinolin-3-yl)methylene]-5-(biphenyl-4-yl)-1H-pyrrol-2(3H)-one]",38 ± 0.21%,48 ± 0.21^∗∗ %,44 ± 0.33%,35 ± 0.32%
6.25 µg/mL,–,50 µg/mL,–,25 µg/mL,6.25 µg/mL,6.25 µg/mL,12.5 µg/mL,"O=C1NC(c2ccc(-c3ccccc3)cc2)=CC1=Cc1cc2cc(Cl)ccc2nc1Cl [Compound 6f, 3-[(2,6-Dichloroquinolin-3-yl)methylene]-5-(biphenyl-4-yl)-1H-pyrrol-2(3H)-one]",48 ± 0.13%,63 ± 0.27^∗∗ %,25 ± 0.34%,42 ± 0.20%
25 µg/mL,–,50 µg/mL,–,50 µg/mL,12.5 µg/mL,25 µg/mL,12.5 µg/mL,"Cc1ccc2nc(Cl)c(C=C3C=C(c4ccc(-c5ccccc5)cc4)NC3=O)cc2c1 [Compound 6g, 3-[(2-Chloro-6-methylquinolin-3-yl)methylene]-5-(biphenyl-4-yl)-1H-pyrrol-2(3H)-one]",52 ± 0.08^∗ %,48 ± 0.24^∗∗ %,25 ± 0.17%,36 ± 0.19%
6.25 µg/mL,–,25 µg/mL,–,25 µg/mL,12.5 µg/mL,25 µg/mL,25 µg/mL,"O=C1NC(c2ccc(-c3ccccc3)cc2)=CC1=Cc1cc2cc([N+](=O)[O-])ccc2nc1Cl [Compound 6h, 3-[(2-Chloro-6-nitroquinolin-3-yl)methylene]-5-(biphenyl-4-yl)-1H-pyrrol-2(3H)-one]",58 ± 0.19^∗ %,58 ± 0.05^∗∗ %,50 ± 0.18%,48 ± 0.15^∗ %
50 µg/mL,–,25 µg/mL,–,> 100 µg/mL,> 100 µg/mL,50 µg/mL,> 100 µg/mL,"O=C1C(=Cc2cc3ccccc3nc2Cl)C=C(c2ccc3ccccc3c2)N1Cc1ccccc1 [Compound 7a, 1-Benzyl-3-[(2-chloroquinolin-3-yl)methylene]-5-(naphthalene-2-yl)-1H-pyrrol-2(3H)-one]",52 ± 0.13^∗ %,62 ± 0.27^∗∗ %,28 ± 0.34%,57 ± 0.13^∗∗ %
25 µg/mL,–,50 µg/mL,–,> 100 µg/mL,50 µg/mL,50 µg/mL,25 µg/mL,"Cc1ccc2nc(Cl)c(C=C3C=C(c4ccc5ccccc5c4)N(Cc4ccccc4)C3=O)cc2c1 [Compound 7c, 1-Benzyl-3-[(2-chloro-6-methylquinolin-3-yl)methylene]-5-(naphthalene-2-yl)-1H-pyrrol-2(3H)-one]",78 ± 0.12^∗∗ %,71 ± 0.28^∗∗ %,57 ± 0.25^∗ %,61 ± 0.21^∗∗ %
50 µg/mL,did not show any inhibition,> 100 µg/mL,did not show any inhibition,> 100 µg/mL,> 100 µg/mL,50 µg/mL,> 100 µg/mL,"O=C1C(=Cc2cc3ccccc3nc2Cl)C=C(c2ccc(-c3ccccc3)cc2)N1Cc1ccccc1 [Compound 7e, 1-Benzyl-3-[(2-chloroquinolin-3-yl)methylene]-5-(biphenyl-4-yl)-1H-pyrrol-2(3H)-one]",78 ± 0.12^∗∗ %,51 ± 0.11^∗∗ %,44 ± 0.08%,41 ± 0.08%
6.25 µg/mL,–,6.25 µg/mL,–,6.25 µg/mL,–,–,–,"O=C(O)c1cn(C2CC2)c2cc(N3CCNCC3)c(F)cc2c1=O [Standard-1, Ciprofloxacin, reference compound]",–,–,–,–
–,–,–,–,–,6.25 µg/mL,6.25 µg/mL,6.25 µg/mL,"OC(Cn1cncn1)(Cn1cncn1)c1ccc(F)cc1F [Standard-2, Fluconazole, reference compound]",–,–,–,–
